How the values were obtained:
Mus musculus [1] = assay: Anticonvulsant activity in ip dosed albino CF-1 mouse assessed as protection against maximal electroshock-induced seizure; assay type: functional; conditions: albino CF-1, ip
[2] = Neurotoxicity in ip dosed albino CF-1 mouse by rotorod test; assay type: toxicity, organism-based; conditions: in vivo
Mus musculus [3] = assay: Anticonvulsant activity in ip dosed NMRI mouse assessed as protection against maximal electroshock-induced seizure after 30 mins postdose; assay type: functional; conditions: 0.5 h; for minimal effective dose: read-out: MED
Summary of the method: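 Adult male NMRI mice given compound intraperitoneally; maximal electroshock seizure test run 30 min after dosing. Where a dose–response was run, ED50 in mg/kg was derived. Otherwise a minimal active dose was reported, or the percentage of mice protected at a single dose.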

Mus musculus [4] = assay: Anticonvulsant activity in ip dosed NMRI mouse assessed as protection against 6 Hz psychomotor seizure after 30 mins; assay type: functional; conditions: 0.5 h
Summary of the method: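 Adult male NMRI mice dosed ip. Psychomotor seizures were induced by 6 Hz stimulation at 44 mA, 30 min after administration. ED50 in mg/kg was derived where determinable, otherwise a minimal active dose was reported.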

Mus musculus [5] = assay: Antinociceptive activity in NMRI mouse neuropathic pain model assessed as protection against formalin-induced nociceptive behaviour at 90 mg/kg, ip after 30 mins; assay type: functional; conditions: route intraperitoneal
Summary of the method: (§1)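 Formalin test in adult male NMRI mice used as a prescreen for pain attenuation, 30 min after ip administration. ED50 in mg/kg was derived where possible. Otherwise the percent protected after a single stated dose was reported.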

Mus musculus [6] = assay: Toxicity in ip dosed NMRI mouse assessed as tremors at 90 mg/kg, ip after 30 mins; assay type: organism-based; set-up: dose 90 mg/kg, route intraperitoneal; conditions: in vivo, 0.5 h
Summary of the method: (§2)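 Adult male NMRI mice were dosed ip. Whole-animal pharmacological observation was made at the stated mg/kg dose, recording tremors, convulsions, writhing, impaired gait or mortality. Timing was 30 min post-dose.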

[7] = Neurotoxicity in ip dosed NMRI mouse after 30 mins by rotorod test; assay type: toxicity, organism-based; conditions: in vivo
Summary of the method: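 Neurological impairment was scored by rotorod in adult male NMRI mice 30 min after ip dosing. TD50 in mg/kg was derived where possible, otherwise the maximal tolerated dose was given.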

Mus musculus [8] = assay: Antinociceptive activity in ip dosed NMRI mouse neuropathic pain model assessed as protection against formalin-induced nociceptive behaviour after 30 mins; assay type: functional; conditions: 0.5 h; summary of the method: as §1
Mus musculus [9] = assay: Toxicity in ip dosed NMRI mouse assessed as convulsions at 160 mg/kg, ip after 30 mins; assay type: organism-based; set-up: dose 160 mg/kg, route intraperitoneal; conditions: in vivo, 0.5 h; summary of the method: as §2
Mus musculus [10] = assay: Protective index, ratio of TD50 for NMRI mouse to ED50 for antinociceptive activity in ip dosed NMRI mouse neuropathic pain model; assay type: functional
Mus musculus [11] = assay: Protective index, ratio of TD50 for NMRI mouse to ED50 for anticonvulsant activity in ip dosed NMRI mouse by maximal electroshock seizure test; assay type: functional
Mus musculus [12] = assay: Toxicity in ip dosed NMRI mouse assessed as mortality at 140 mg/kg, ip after 30 mins; assay type: organism-based; set-up: dose 140 mg/kg, route intraperitoneal; conditions: in vivo, 0.5 h
Summary of the method: (§3)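 Adult male NMRI mice dosed intraperitoneally. Whole-animal pharmacological observation at the listed mg/kg dose, with convulsions and mortality recorded as signs. This was done alongside MES, 6 Hz (44 mA) psychomotor seizure, formalin and rotorod testing, which were read 30 min after ip dosing.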

Mus musculus [13] = assay: Toxicity in ip dosed NMRI mouse assessed as convulsions at 77 mg/kg, ip after 30 mins; assay type: organism-based; set-up: dose 77 mg/kg, route intraperitoneal; conditions: in vivo, 0.5 h; summary of the method: as §2
Mus musculus [14] = assay: Antinociceptive activity in NMRI mouse neuropathic pain model assessed as protection against formalin-induced nociceptive behaviour at 24 mg/kg, ip after 30 mins; assay type: functional; conditions: route intraperitoneal; summary of the method: as §1
[15] = Ratio of drug level in brain to plasma in mouse; assay type: ADME, organism-based; conditions: brain and plasma, read-out: BPR
Mus musculus [16] = assay: Toxicity in ip dosed NMRI mouse assessed as convulsions at 105 mg/kg, ip after 30 mins; assay type: organism-based; set-up: dose 105 mg/kg, route intraperitoneal; conditions: in vivo, 0.5 h; summary of the method: as §3
Mus musculus [17] = assay: Toxicity in ip dosed NMRI mouse assessed as mortality at 105 mg/kg, ip after 30 mins; assay type: organism-based; set-up: dose 105 mg/kg, route intraperitoneal; conditions: in vivo, 0.5 h; summary of the method: as §3
Mus musculus [18] = assay: Toxicity in ip dosed NMRI mouse assessed as convulsions at 110 mg/kg, ip after 30 mins; assay type: organism-based; set-up: dose 110 mg/kg, route intraperitoneal; conditions: in vivo, 0.5 h; summary of the method: as §3
Mus musculus [19] = assay: Toxicity in ip dosed NMRI mouse assessed as tremors at 59 mg/kg, ip after 30 mins; assay type: organism-based; set-up: dose 59 mg/kg, route intraperitoneal; conditions: in vivo, 0.5 h; summary of the method: as §2
Mus musculus [20] = assay: Toxicity in ip dosed NMRI mouse assessed as writhings at 59 mg/kg, ip after 30 mins; assay type: organism-based; set-up: dose 59 mg/kg, route intraperitoneal; conditions: in vivo, 0.5 h; summary of the method: as §2
Mus musculus [21] = assay: Antinociceptive activity in NMRI mouse neuropathic pain model assessed as protection against formalin-induced nociceptive behaviour at 110 mg/kg, ip after 30 mins; assay type: functional; conditions: route intraperitoneal; summary of the method: as §1
Mus musculus [22] = assay: Toxicity in ip dosed NMRI mouse assessed as mortality at 110 mg/kg, ip after 30 mins; assay type: organism-based; set-up: dose 110 mg/kg, route intraperitoneal; conditions: in vivo, 0.5 h; summary of the method: as §3

Structure (SMILES): CC(=O)NC(C(=O)NCc1ccccc1)c1cc2ccccc2o1 (racemic)
- ED50 (Mus musculus [1]): 100 mg/kg
- TD50 [2]: 100 mg/kg

Structure (SMILES): CC(=O)NC(C(=O)NCc1ccccc1)c1ccc2ccccc2c1 (racemic)
- ED50 (Mus musculus [1]): > 300 mg/kg
- TD50 [2]: > 300 mg/kg

Structure (SMILES): NC(C(=O)NCc1ccccc1)c1cc2ccccc2o1 (racemic)
- ED50 (Mus musculus [3]): 90 mg/kg
- ED50 (Mus musculus [4]): > 120 mg/kg
- Activity (Mus musculus [5]): 31%
- Activity (Mus musculus [6]): Toxic

Structure (SMILES): NC(C(=O)NCc1ccccc1)c1cccs1 (racemic)
- MTD at 0.5 h [7]: 51 mg/kg
- ED50 (Mus musculus [8]): 48 mg/kg
- minimal effective dose (Mus musculus [3]): 68 mg/kg
- ED50 (Mus musculus [4]): > 91 mg/kg
- Activity (Mus musculus [9]): Toxic
- Ratio TD50/ED50 (Mus musculus [10]): <1.1
- Ratio TD50/ED50 (Mus musculus [11]): <0.8

Structure (SMILES): NC(C(=O)NCc1ccccc1)c1nccs1 (racemic)
- MTD at 0.5 h [7]: 140 mg/kg
- ED50 (Mus musculus [8]): 45 mg/kg
- ED50 (Mus musculus [3]): 67 mg/kg
- ED50 (Mus musculus [4]): > 140 mg/kg
- Ratio TD50/ED50 (Mus musculus [10]): <3.1
- Ratio TD50/ED50 (Mus musculus [11]): <2.1

Structure (SMILES): NC(C(=O)NCc1ccccc1)c1cc2ccccc2s1 (racemic)
- ED50 (Mus musculus [8]): 66 mg/kg
- ED50 (Mus musculus [3]): 120 mg/kg
- ED50 (Mus musculus [4]): > 170 mg/kg

Structure (SMILES): NC(C(=O)NCc1ccccc1)c1ccccc1 (racemic)
- TD50 at 0.5 h [7]: 51 mg/kg
- ED50 (Mus musculus [3]): > 30 mg/kg
- ED50 (Mus musculus [4]): > 43 mg/kg
- Activity (Mus musculus [12]): Toxic
- Activity (Mus musculus [13]): Toxic
- Ratio TD50/ED50 (Mus musculus [10]): >1.2
- Activity (Mus musculus [14]): 37%
- Ratio TD50/ED50 (Mus musculus [11]): >1.7

Structure (SMILES): NC(C(=O)NCc1ccccc1)c1ccccn1 (racemic)
- MTD at 0.5 h [7]: 180 mg/kg
- ED50 (Mus musculus [8]): 33 mg/kg
- minimal effective dose (Mus musculus [3]): 100 mg/kg
- Kp [15]: 2.7
- ED50 (Mus musculus [4]): > 100 mg/kg

Structure (SMILES): NC(C(=O)NCc1ccccc1)c1cccnc1 (racemic)
- ED50 (Mus musculus [8]): 74 mg/kg
- minimal effective dose (Mus musculus [3]): 120 mg/kg
- ED50 (Mus musculus [4]): > 210 mg/kg

Structure (SMILES): NC(C(=O)NCc1ccccc1)c1ccncc1 (racemic)
- ED50 (Mus musculus [8]): 67 mg/kg
- minimal effective dose (Mus musculus [3]): 210 mg/kg
- ED50 (Mus musculus [4]): > 120 mg/kg

Structure (SMILES): NC(C(=O)NCc1ccccc1)c1cnccn1 (racemic)
- TD50 at 0.5 h [7]: > 160 mg/kg
- ED50 (Mus musculus [8]): > 160 mg/kg
- ED50 (Mus musculus [3]): 85 mg/kg
- minimal effective dose (Mus musculus [4]; read-out: MED): 28 mg/kg
- Ratio TD50/ED50 (Mus musculus [10]): >1
- Ratio TD50/ED50 (Mus musculus [11]): >1.9

Structure (SMILES): NC(C(=O)NCc1ccccc1)c1cccc2ccccc12 (racemic)
- ED50 (Mus musculus [8]): > 33 mg/kg
- ED50 (Mus musculus [3]): > 69 mg/kg
- Activity (Mus musculus [16]): Toxic
- ED50 (Mus musculus [4]): > 59 mg/kg
- Activity (Mus musculus [17]): Toxic

Structure (SMILES): NC(C(=O)NCc1ccccc1)c1nccc2ccccc12 (racemic)
- ED50 (Mus musculus [8]): 29 mg/kg
- ED50 (Mus musculus [3]): > 52 mg/kg
- ED50 (Mus musculus [4]): > 93 mg/kg

Structure (SMILES): NC(C(=O)NCc1ccccc1)c1ccc2ccccc2c1 (racemic)
- TD50 at 0.5 h [7]: 110 mg/kg
- ED50 (Mus musculus [8]): < 110 mg/kg
- ED50 (Mus musculus [3]): 45 mg/kg
- Activity (Mus musculus [18]): Toxic
- Activity (Mus musculus [19]): Toxic
- ED50 (Mus musculus [4]): > 110 mg/kg
- Activity (Mus musculus [20]): Toxic
- Activity (Mus musculus [21]): 100%
- Activity (Mus musculus [22]): Toxic
- Ratio TD50/ED50 (Mus musculus [11]): <2.4
